Experimental data: ChEMBL document CHEMBL1221168, “Activity-based probes that target diverse cysteine protease families” (Nat Chem Biol, 2005)
Active and inactive are the calls of the source. The rule behind the calls is not given here. Square brackets hold non-standard residues; d marks the D form. Peptide text beside a SMILES is read from it. * marks the point of attachment. ξ: configuration not given here. AspCH2OBz(2,6-Me2) = Cc1cccc(C)c1C(=O)OCC(=O)[C@H](CC(=O)O)N*; Biotin = O=C1N[C@H]2[C@H](CS[C@H]2CCCCC(=O)*)N1; Tyr(3-I) = N[C@@H](Cc1ccc(O)c(I)c1)C(=O)O; X1 = O=C1N[C@@H]2CSC(CCCCC(=O)*)[C@@H]2N1; ξD = NC(CC(=O)O)C(=O)O; Ahx = NCCCCCC(=O)O; CH2F = FC*

Tests used:
Caspase-6 (Homo sapiens) = target: T1, Caspase-6 (Homo sapiens) (UniProt P55212); experiment: Binding affinity to human recombinant caspase 6 assessed as protein labeling by SDS-PAGE based affinity blotting; settings: tested as the 125I-labelled form
T1 sequence (whole entry): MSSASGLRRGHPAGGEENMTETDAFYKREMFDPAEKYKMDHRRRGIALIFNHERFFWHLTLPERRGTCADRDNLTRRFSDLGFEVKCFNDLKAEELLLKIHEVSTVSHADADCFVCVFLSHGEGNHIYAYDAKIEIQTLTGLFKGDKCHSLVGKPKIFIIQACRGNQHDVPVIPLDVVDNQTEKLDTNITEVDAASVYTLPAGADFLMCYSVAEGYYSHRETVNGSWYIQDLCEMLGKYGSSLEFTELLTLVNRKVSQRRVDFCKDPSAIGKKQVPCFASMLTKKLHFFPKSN

Caspase-9 (Homo sapiens) [1] = target: T2, Caspase-9 (Homo sapiens) (UniProt P55211); experiment: Binding affinity to caspase 9 in human Sh-SY-5Y cells extracts assessed as protein labeling by SDS-PAGE based affinity blotting; format: cell-free
T2 sequence (whole entry): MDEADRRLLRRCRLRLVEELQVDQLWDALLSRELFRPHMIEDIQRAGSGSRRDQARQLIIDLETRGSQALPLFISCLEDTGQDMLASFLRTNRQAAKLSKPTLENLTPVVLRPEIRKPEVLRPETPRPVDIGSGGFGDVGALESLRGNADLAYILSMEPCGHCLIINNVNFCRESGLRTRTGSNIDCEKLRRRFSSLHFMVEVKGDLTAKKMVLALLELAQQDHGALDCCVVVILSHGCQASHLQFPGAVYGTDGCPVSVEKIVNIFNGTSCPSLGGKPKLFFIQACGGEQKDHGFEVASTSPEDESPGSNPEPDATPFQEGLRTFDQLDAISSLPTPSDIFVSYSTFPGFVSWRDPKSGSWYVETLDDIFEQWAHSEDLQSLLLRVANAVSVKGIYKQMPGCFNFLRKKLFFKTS

Caspase-8 (Homo sapiens) = Caspase-8 (Homo sapiens) (UniProt Q14790); experiment: Binding affinity to human recombinant caspase 8 assessed as protein labeling by SDS-PAGE based affinity blotting; settings: tested as the 125I-labelled form
Caspase-9 (Homo sapiens) [2] = target: T2, Caspase-9 (Homo sapiens); experiment: Binding affinity to human recombinant caspase 9 assessed as protein labeling by SDS-PAGE based affinity blotting; settings: tested as the 125I-labelled form
Caspase-3 (Homo sapiens) [3] = target: T3, Caspase-3 (Homo sapiens) (UniProt P42574); experiment: Binding affinity to human recombinant caspase 3 assessed as protein labeling by SDS-PAGE based affinity blotting; settings: tested as the 125I-labelled form
T3 sequence (whole entry): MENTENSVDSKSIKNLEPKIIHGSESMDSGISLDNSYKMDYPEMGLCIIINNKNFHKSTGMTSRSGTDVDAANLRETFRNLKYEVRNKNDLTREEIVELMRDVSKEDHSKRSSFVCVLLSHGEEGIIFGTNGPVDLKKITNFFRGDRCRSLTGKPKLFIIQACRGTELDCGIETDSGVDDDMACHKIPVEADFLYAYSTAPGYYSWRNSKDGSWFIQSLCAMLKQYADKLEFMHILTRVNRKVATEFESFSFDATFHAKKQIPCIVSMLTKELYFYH

Caspase-7 (Homo sapiens) [4] = target: T4, Caspase-7 (Homo sapiens) (UniProt P55210); experiment: Binding affinity to human recombinant caspase 7 assessed as protein labeling by SDS-PAGE based affinity blotting; settings: tested as the 125I-labelled form
T4 sequence (whole entry): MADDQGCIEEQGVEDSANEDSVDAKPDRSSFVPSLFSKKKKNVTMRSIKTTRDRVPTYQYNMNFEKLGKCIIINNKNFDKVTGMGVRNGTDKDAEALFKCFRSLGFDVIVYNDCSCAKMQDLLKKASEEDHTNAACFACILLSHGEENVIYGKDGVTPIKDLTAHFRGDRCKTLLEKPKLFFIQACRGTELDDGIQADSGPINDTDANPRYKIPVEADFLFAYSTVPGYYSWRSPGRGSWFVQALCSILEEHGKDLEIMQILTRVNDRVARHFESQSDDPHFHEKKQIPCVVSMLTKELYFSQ

Legumain (Homo sapiens) [5] = target: T5, Legumain (Homo sapiens) (UniProt Q99538); experiment: Binding affinity to legumain in human 2.2.93 cells assessed as protein labeling at 10 uM after 30 mins by SDS-PAGE based affinity blotting; format: cell-based; settings: tested as the 125I-labelled form
T5 sequence (whole entry): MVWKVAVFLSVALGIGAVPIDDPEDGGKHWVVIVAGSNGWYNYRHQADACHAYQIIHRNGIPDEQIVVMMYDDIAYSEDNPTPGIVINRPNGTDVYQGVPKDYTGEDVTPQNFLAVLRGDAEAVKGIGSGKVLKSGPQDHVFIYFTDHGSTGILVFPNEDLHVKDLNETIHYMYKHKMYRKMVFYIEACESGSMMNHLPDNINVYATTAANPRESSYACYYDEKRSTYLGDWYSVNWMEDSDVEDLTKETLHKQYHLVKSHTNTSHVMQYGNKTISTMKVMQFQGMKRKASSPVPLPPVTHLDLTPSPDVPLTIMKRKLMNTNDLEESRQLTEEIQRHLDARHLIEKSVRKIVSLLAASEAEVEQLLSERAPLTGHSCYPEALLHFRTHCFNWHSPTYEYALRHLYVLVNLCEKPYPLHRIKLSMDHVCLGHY
Procedure, shortened: (§1)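 B cell lines (2.2.93, 8.1.6, Raji) and Jurkat T cell pellets were lysed in 50 mM citrate phosphate, 1% CHAPS, 0.5% Triton, 5 mM DTT for 10 min on ice, then spun at 14,000g for 15 min at 4 °C. Lysates were set to 1 mg/ml in citrate phosphate pH 5.8, 0.1% CHAPS, 5 mM DTT and labeled for 30 min at 37 °C. Read-out was SDS-PAGE and biotin affinity blot.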

Legumain (Homo sapiens) [6] = target: T5, Legumain (Homo sapiens); experiment: Binding affinity to legumain in human 8.1.6 cells assessed as protein labeling at 10 uM after 30 mins immunoprecipitation; format: cell-based; settings: tested as the 125I-labelled form
Procedure, shortened: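 8.1.6 B cell lysate at 1 mg/ml in citrate phosphate pH 5.8, 0.1% CHAPS, 5 mM DTT was labeled with probe for 30 min at 37 °C. Legumain was then immunoprecipitated with polyclonal anti-legumain antisera. Input, pellet and supernatant were probed for biotinylated proteins.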

Legumain (Homo sapiens) [7] = target: T5, Legumain (Homo sapiens); experiment: Binding affinity to legumain in human Jurkat T cells assessed as protein labeling at 10 uM after 30 mins by SDS-PAGE based affinity blotting; format: cell-based; settings: tested as the 125I-labelled form; procedure, shortened: as §1
Legumain (Homo sapiens) [8] = target: T5, Legumain (Homo sapiens); experiment: Binding affinity to legumain in human Raji cells assessed as protein labeling at 10 uM after 30 mins by SDS-PAGE based affinity blotting; format: cell-based; settings: tested as the 125I-labelled form; procedure, shortened: as §1
Legumain (Homo sapiens) [9] = target: T5, Legumain (Homo sapiens); experiment: Binding affinity to legumain in human 8.1.6 cells assessed as protein labeling at 1 uM at acidic pH after 30 mins by SDS-PAGE based affinity blotting; settings: tested as the 125I-labelled form
Legumain (Homo sapiens) [10] = target: T5, Legumain (Homo sapiens); experiment: Binding affinity to human purified legumain assessed as protein labeling; settings: tested as the 125I-labelled form
Legumain (Mus musculus) = target: T6, Legumain (Mus musculus) (UniProt O89017); experiment: Binding affinity to legumain in mouse spleen lysates assessed as protein labeling at 10 uM after 30 mins by SDS-PAGE based affinity blotting; format: tissue-based; settings: tested as the 125I-labelled form
T6 sequence (whole entry): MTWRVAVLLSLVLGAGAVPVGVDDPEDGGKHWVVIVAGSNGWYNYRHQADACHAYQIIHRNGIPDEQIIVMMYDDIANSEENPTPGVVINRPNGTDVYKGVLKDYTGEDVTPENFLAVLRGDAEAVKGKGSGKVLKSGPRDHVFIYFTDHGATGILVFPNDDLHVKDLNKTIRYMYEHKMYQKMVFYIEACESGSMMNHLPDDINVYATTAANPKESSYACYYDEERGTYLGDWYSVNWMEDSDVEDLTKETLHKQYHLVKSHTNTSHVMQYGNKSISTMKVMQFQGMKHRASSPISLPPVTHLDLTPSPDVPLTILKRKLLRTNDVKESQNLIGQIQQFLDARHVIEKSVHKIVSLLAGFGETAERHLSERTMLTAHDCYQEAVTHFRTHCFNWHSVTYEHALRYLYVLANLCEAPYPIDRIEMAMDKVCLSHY

Legumain (Homo sapiens) [11] = target: T5, Legumain (Homo sapiens); experiment: Binding affinity to legumain in human 8.1.6 cells assessed as protein labeling at 10 uM after 30 mins by SDS-PAGE based affinity blotting; format: cell-based; settings: tested as the 125I-labelled form; procedure, shortened: as §1
Caspase-7 (Homo sapiens) [12] = target: T4, Caspase-7 (Homo sapiens); experiment: Binding affinity to caspase 7 in human Sh-SY-5Y cells extracts assessed as protein labeling by SDS-PAGE based affinity blotting; format: cell-free
Caspase-3 (Homo sapiens) [13] = target: T3, Caspase-3 (Homo sapiens); experiment: Binding affinity to caspase 3 in human Sh-SY-5Y cells extracts assessed as protein labeling by SDS-PAGE based affinity blotting; format: cell-free

Caspase-8 (Homo sapiens), sequence (Q14790 217-374 limits assumed): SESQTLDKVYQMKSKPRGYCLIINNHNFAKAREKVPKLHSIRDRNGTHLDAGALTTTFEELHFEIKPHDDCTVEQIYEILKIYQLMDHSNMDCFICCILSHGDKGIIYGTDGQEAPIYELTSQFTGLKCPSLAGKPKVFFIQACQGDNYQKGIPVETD
Caspase-8 (Homo sapiens), sequence (Q14790 385-479 limits assumed): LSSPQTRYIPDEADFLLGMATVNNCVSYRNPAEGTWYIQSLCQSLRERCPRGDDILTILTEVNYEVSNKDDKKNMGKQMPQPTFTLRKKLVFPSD

Activity (Caspase-6 (Homo sapiens)) | Activity (Caspase-9 (Homo sapiens) [1]) | Activity (Caspase-8 (Homo sapiens)) | Activity (Caspase-9 (Homo sapiens) [2]) | Activity (Caspase-3 (Homo sapiens) [3]) | Activity (Caspase-7 (Homo sapiens) [4]) | Activity (Legumain (Homo sapiens) [5]) | Activity (Legumain (Homo sapiens) [6]) | Activity (Legumain (Homo sapiens) [7]) | Activity (Legumain (Homo sapiens) [8]) | Activity (Legumain (Homo sapiens) [9]) | Activity (Legumain (Homo sapiens) [10]) | Activity (Legumain (Mus musculus)) | Activity (Legumain (Homo sapiens) [11]) | Activity (Caspase-7 (Homo sapiens) [12]) | Activity (Caspase-3 (Homo sapiens) [13]) | SMILES
inactive | Active | Active | Active | Active | Active | – | – | – | – | – | – | – | – | – | – | CC(=O)N[C@@H](CCCCNC(=O)CCCCC1SC[C@H]2NC(=O)N[C@@H]12)C(=O)N[C@@H](Cc1ccc(O)c(I)c1)C(=O)NCCCCCC(=O)N[C@@H](CCC(=O)O)C(=O)N[C@H](C(=O)N[C@@H](CC(=O)O)C(=O)COC(=O)c1c(C)cccc1C)C(C)C (stereo not given in full) (Ac-K(X1)[Tyr(3-I)][Ahx]EV-{AspCH2OBz(2,6-Me2)})
Active | – | Active | – | Active | Active | Active | Active | Active | Active | Active | Active | Active | Active | – | – | CC(=O)N[C@@H](CCCCNC(=O)CCCCC1SC[C@H]2NC(=O)N[C@@H]12)C(=O)N[C@@H](Cc1ccc(O)c(I)c1)C(=O)NCCCCCC(=O)N[C@@H](CC(=O)O)C(=O)COC(=O)c1c(C)cccc1C (stereo not given in full)
– | – | – | – | – | – | – | – | – | – | – | – | – | – | Active | Active | COC(=O)CC(NC(=O)[C@H](C)NC(=O)[C@@H](NC(=O)CCCCCNC(=O)CCCC[C@@H]1SC[C@@H]2NC(=O)N[C@@H]21)C(C)C)C(=O)CF (stereo partly drawn) ({Biotin-Ahx}-Val-Ala-[ξD](OMe)-CH2F)
